Test results: PubChem BioAssay
Calls of active or inactive are those of the source.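 The calls were made as follows, unless noted: active = viability loss from added drug above about 55%, and viability with drug at most 40%, in both replicates (limit read from the data, passing the limit was not always enough); inconclusive = both conditions met in only one replicate; inactive = neither replicate meets both conditions.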

Experiments:
[1] = reduced viability of SK-BR-3 breast cancer cells – cell-based, 24 h, human, pilot screen (AID 572;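 active = viability at or below 10% of carrier control in both of two separate runs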;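 also: compound exposure lasted between 18 and 24 h rather than exactly 24 h; 100% = carrier-treated control wells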); conditions: SK-BR-3 viability, CellTiter-Glo luminescence, at 10 µM, stronger effect = lower value
[2] = HUVEC growth inhibition – cell-based, human, primary screen (AID 575;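 active = viability at or below 30% in both replicate assays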;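 also: 100% = median of untreated cell wells with 0.1% DMSO on each plate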); conditions: HUVEC proliferation, CellTiter-Glo luminescence, 72 h; at 10 µM; stronger effect = lower value
Procedure, shortened: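 material = primary HUVEC, no more than 12 passages | input = 1250 cells per well | controls = vehicle and MePR control wells | measured by = CTG luminescence | times = 72 h compound incubation | format = collagen-coated 384-well format | read-out = % viability vs DMSO wells | doses = single 10 µM dose, 0.1% DMSO, from 5x medium stock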

[3] = H69AR cell proliferation blockers – human, duplicate replicates, primary screen (AID 580;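 active = viability at or under a set limit in both replicates, limit being median viability minus 3 SD, cut at about 48% in these data, passing the limit was not always enough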;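 also: 100% = mean luminescence of untreated wells and 0% = no signal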); conditions: H69AR lung tumor cells viability, ATP luminescence, 72 h; at 10 µM; stronger effect = lower value
[4] = MRP1 drug-resistance reversers in H69AR cells – cell-based, doxorubicin co-treatment, pilot screen (AID 601); conditions: CellTiter-Glo, 72 h, at 10 µM; for differential viability (reversal): stronger effect = higher value
[5] = yeast transport mutant growth inhibition pilot in 384-well plates, post-Golgi transport modulator project (AID 636; in the data active = inhibition above about 31%); conditions: absorbance 615 nm, about 18 h, stronger effect = higher value
[6] = growth suppression of yeast trafficking mutant, preliminary HTS, modulators of trafficking downstream of Golgi apparatus project, 1536-format plate, OD 615 nm (AID 637; in the data active = inhibition above about 30%); conditions: yeast transport mutant growth, absorbance 615 nm, 18 h; stronger effect = higher value
[7] = H69AR cells + 2 uM doxorubicin, measured here: viability with 2 uM doxorubicin, stronger effect = lower value
[8] = H69AR cells, compound alone cytotoxicity

SMILES	viability [1]	viability [2]	viability [3]	differential viability (reversal) ([4]; H69AR cells + 2 uM doxorubicin)	viability [4, 7] [%]	viability [4, 8] [%]	inhibition [5]	inhibition [6]
O=C(Nc1nonc1NC(=O)C1CCCCC1)C1CCCCC1	111% (inactive)	84.7% (inactive)	89.9% (inactive)	3.04% (inactive)	86.8	89.9	-10% (inactive)	1.94% (inactive)
CC(CN(C)Cc1ccccc1)OC(=O)c1ccc2c(c1)OCCO2 (stereo unspecified)	93% (inactive)	85.3% (inactive)	94.1% (inactive)	5.22% (inactive)	88.8	94.1	-7.67% (inactive)	1.29% (inactive)
CCOC(=O)C1=C(c2ccccc2)N2CCS(=O)(=O)N=C2S1	92% (inactive)	96.9% (inactive)	90.2% (inactive)	6.51% (inactive)	83.7	90.2	-2.13% (inactive)	0% (inactive)
COCCNC(=O)C(c1ccc(C)o1)N(C(=O)c1snc(C(N)=O)c1N)c1ccc(C)cc1 (stereo unspecified)	100% (inactive)	87.5% (inactive)	92.1% (inactive)	9.05% (inactive)	83.1	92.1	-3.87% (inactive)	3.64% (inactive)
CN(C)c1nc(Oc2ccc(N)cc2)nc(N(C)C)n1	97% (inactive)	86.2% (inactive)	90.1% (inactive)	-6.47% (inactive)	96.6	90.1	-7.73% (inactive)	-2% (inactive)
C1=C(CCNc2ncnc3c2cnn3-c2ccccc2)CCCC1	98% (inactive)	116% (inactive)	88.7% (inactive)	6.36% (inactive)	82.3	88.7	-4.13% (inactive)	0.91% (inactive)
CC(=O)c1cccc(NC(=O)NCc2ccco2)c1	93% (inactive)	93.9% (inactive)	85.7% (inactive)	-0.48% (inactive)	86.2	85.7	-4.79% (inactive)	2.36% (inactive)
CCOc1nc(-c2ccccc2)ccc1-c1noc(-c2ccc(OC)c(OC)c2)n1	68% (inactive)	85.1% (inactive)	67.1% (inactive)	-4.04% (inactive)	71.2	67.1	-1.43% (inactive)	-4.43% (inactive)
O=C(NCCN1CCOCC1)C1CCC(=O)N1Cc1ccccc1Cl (stereo unspecified)	148% (inactive)	96.4% (inactive)	90% (inactive)	3.78% (inactive)	86.3	90	-1.43% (inactive)	-1.48% (inactive)
N[C@@H](C(=O)N[C@@H]1C(=O)N2C(C(=O)O)=C(Cl)CS[C@H]12)c1ccccc1	108% (inactive)	98% (inactive)	114% (inactive)	10.7% (inactive)	103	114	-2.6% (inactive)	4.83% (inactive)
NC(=O)c1c(NC(=O)Cc2cccs2)sc2c1CCC2	103% (inactive)	97.3% (inactive)	94.3% (inactive)	3.05% (inactive)	91.3	94.3	-0.27% (inactive)	-6.94% (inactive)
CCCCc1ccc(NC(=O)N[C@H](C(=O)O)C(C)C)cc1	119% (inactive)	82.6% (inactive)	95% (inactive)	-0.205% (inactive)	95.2	95	-2.05% (inactive)	-5.32% (inactive)
CCn1cc(C(=O)O)c(=O)c2ccc(C)nc21	106% (inactive)	92.1% (inactive)	101% (inactive)	0.53% (inactive)	100	101	-0.78% (inactive)	-3.83% (inactive)
O=C(NCc1ccc2c(c1)OCO2)C1CCC(CNS(=O)(=O)c2ccccc2)CC1 (stereo unspecified)	92% (inactive)	78.9% (inactive)	92.2% (inactive)	-1.49% (inactive)	93.7	92.2	0.52% (inactive)	1.15% (inactive)
O=C(NCc1cccs1)C1CC(=O)N(C2CCCC2)C1 (stereo unspecified)	87% (inactive)	91.1% (inactive)	94.4% (inactive)	7.15% (inactive)	87.3	94.4	2.6% (inactive)	8.03% (inactive)
CC1CCN(S(=O)(=O)c2ccc(Br)s2)CC1	98% (inactive)	91.1% (inactive)	87.5% (inactive)	6.46% (inactive)	81.1	87.5	-2.6% (inactive)	-1.8% (inactive)
CC1(C)NC(=O)N(CC(O)CN2CCCC2)C1=O (stereo unspecified)	96% (inactive)	103% (inactive)	97.2% (inactive)	2.99% (inactive)	94.2	97.2	0.13% (inactive)	-2.79% (inactive)
C=CCNC(=O)c1ccc(Cl)cc1Cl	108% (inactive)	92.8% (inactive)	97% (inactive)	4.47% (inactive)	92.6	97	-3.9% (inactive)	-1.48% (inactive)
Nc1nnc(SCc2cc3c(cc2Cl)OCO3)s1	118% (inactive)	94.4% (inactive)	99.7% (inactive)	14.4% (inactive)	85.2	99.7	-2.47% (inactive)	-1.13% (inactive)

SMILES	viability [1]	viability [2]	viability [3]	differential viability (reversal) ([4]; H69AR cells + 2 uM doxorubicin)	viability [4, 7] [%]	viability [4, 8] [%]	inhibition [5]	inhibition [6]
O=C(O)CCc1ccc(-c2ccc(F)cc2)n1CCC(=O)O	71% (inactive)	104% (inactive)	98.5% (inactive)	-9.11% (inactive)	108	98.5	-7.53% (inactive)	3.45% (inactive)
CCOC(=O)c1cc2c(=O)n3cccc(C)c3nc2n(CC2CCCO2)c1=NC(C)=O (stereo unspecified)	94% (inactive)	109% (inactive)	81.3% (inactive)	61.6% (active)	19.6	81.3	-5.14% (inactive)	0.91% (inactive)
O=C(CN1CCCN(S(=O)(=O)c2ccc(F)cc2)CC1)Nc1ccccc1Br	84% (inactive)	87.7% (inactive)	76.3% (inactive)	-7.18% (inactive)	83.5	76.3	1.17% (inactive)	-1.48% (inactive)
COc1ccc(CNc2nc3nc(C)c(Cl)c(C)n3n2)cc1OC	97% (inactive)	104% (inactive)	92.6% (inactive)	3.22% (inactive)	89.4	92.6	-6.35% (inactive)	-6.73% (inactive)
COc1cc2[nH]c3c(=O)n(CCN(C(C)C)C(C)C)cnc3c2cc1OC	95% (inactive)	99.1% (inactive)	83.5% (inactive)	-0.365% (inactive)	83.9	83.5	-6.89% (inactive)	4.91% (inactive)
COC(=O)c1ccc2c(=O)n(CC3CCCO3)c(=S)[nH]c2c1 (stereo unspecified)	84% (inactive)	106% (inactive)	86.2% (inactive)	2.35% (inactive)	83.9	86.2	-8.36% (inactive)	4.19% (inactive)
Cc1oc2c(c1C(=O)NCc1ccccc1)CCCC2	81% (inactive)	97% (inactive)	107% (inactive)	8.32% (inactive)	99	107	-4.93% (inactive)	-1.64% (inactive)
COc1ccc(-c2noc(CCCOc3ccccc3)n2)cc1OC	78% (inactive)	103% (inactive)	93.7% (inactive)	-7.4% (inactive)	101	93.7	-1.92% (inactive)	4.91% (inactive)
COC(=O)c1ccc(COc2ccc(C3C4=C(CCCC4=O)Nc4onc(C)c43)cc2)cc1 (stereo unspecified)	104% (inactive)	82.3% (inactive)	94.7% (inactive)	2.04% (inactive)	92.7	94.7	-5.19% (inactive)	-3.93% (inactive)
Cn1nc(CC(=O)Nc2ccc(N3CCN(C(=O)OC(C)(C)C)CC3)cc2)c2ccccc2c1=O	84% (inactive)	9.25% (active)	1.72% (active)	-3.22% (inactive)	4.94	1.72	-1.82% (inactive)	-4.26% (inactive)
Cc1ccc(-n2nc3cc(Cl)c(NC(=O)c4ccco4)cc3n2)cc1	116% (inactive)	92.6% (inactive)	42.7% (active)	-5.97% (inactive)	48.7	42.7	-7.53% (inactive)	2.7% (inactive)
CCOC(=O)C1/C(=N\O)CC(C)(O)C(C(=O)OCC)C1c1ccc(N(C)C)cc1 (stereo unspecified)	72% (inactive)	96.9% (inactive)	87.5% (inactive)	-13.3% (inactive)	101	87.5	1.64% (inactive)	5.48% (inactive)
COc1cccc(NC(=O)CC2SC(=Nc3ccccc3)NC2=O)c1 (stereo unspecified)	70% (inactive)	106% (inactive)	92% (inactive)	-6.89% (inactive)	98.9	92	-6.35% (inactive)	-1.27% (inactive)
Cc1[nH]nc(-c2ccc(O)c(C)c2O)c1-c1cnn(-c2ccccc2)c1	93% (inactive)	85.4% (inactive)	94.2% (inactive)	12% (inactive)	82.1	94.2	-4.52% (inactive)	-3.27% (inactive)
C/C(=N\O)C(=O)C(CN1CCCCC1)CN1CCCCC1	116% (inactive)	95.6% (inactive)	8.43% (active)	5.9% (inactive)	2.52	8.43	1.95% (inactive)	-7% (inactive)
CSCCC(NC(=O)CCN1C(=O)c2ccccc2C1=O)C(=O)O (stereo unspecified)	85% (inactive)	101% (inactive)	98.5% (inactive)	13.8% (inactive)	84.7	98.5	-3.01% (inactive)	6.73% (inactive)
CC(CCc1ccccc1)NC(=O)C1CCN(S(=O)(=O)c2cnc[nH]2)CC1 (stereo unspecified)	110% (inactive)	96.4% (inactive)	91.3% (inactive)	10.2% (inactive)	81.1	91.3	-9.73% (inactive)	-3.45% (inactive)
CCCOc1cccc(C(=O)Nc2cc(NC(=O)c3ccco3)ccc2OC)c1	88% (inactive)	85.1% (inactive)	85% (inactive)	-6.07% (inactive)	91.1	85	-3.78% (inactive)	-2.55% (inactive)
